18 compounds from ChEMBL document CHEMBL3865845 (J Med Chem, 2016) can be followed below.

Each structure is given as a SMILES string. Activity calls are given as the source filed them. The rule behind the calls is not given here.

The subject of data set [1] is Human immunodeficiency virus 1. The data set can be described thus: Antiviral activity against wild type HIV1 NL4-3 infected in human MT4 cells by p24 ELISA. The data set is classed as functional, cell-based. To be noted: Human immunodeficiency virus 1, NL4-3, MT4. The gist of the method: (§1)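 Replication-inhibition IC50 values in MT-4 cells, each from three separate experiments.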
For orientation: An ELISA detects its analyte on a solid surface through an enzyme-linked reagent.

The nature of data set [2]: Cytotoxicity against human MT4 cells assessed as reduction in cell viability after 2 days by CytoTox-Glo assay. The data set is classed as toxicity, cell-based. To be noted: mt4, 48 h.
Data set [3] has as its system Human immunodeficiency virus 1. The data set can be described thus: Antiviral activity against bevirimat-resistant HIV1 NL4-3 harboring GagV370A mutant infected in human MT4 cells by p24 ELISA. The settings on record: Human immunodeficiency virus 1, NL4-3, MT4. The data set is classed as functional, cell-based. The essentials: as §1
The test system of data set [4] is Human immunodeficiency virus 1. The data set can be described thus: Resistance index, ratio of IC50 for bevirimat-resistant HIV1 NL4-3 harboring GagV370A mutant infected in human MT4 cells to IC50 for wild type HIV1 NL4-3 infected in human MT4 cells. Format: functional.
For data set [5], the system named is Human immunodeficiency virus 1. The data set can be described thus: Potency index, ratio of IC50 for Bevirimat to IC50 for test compound for antiviral activity against bevirimat-resistant HIV1 NL4-3 harboring GagV370A mutant infected in human MT4 cells by p24 ELISA. Format: functional.
Data set [6] can be described thus: Inhibition of HIV1 integrase activity assessed as suppression of viral replication in human MT2 cells. Format: cell-based. To be noted: Human immunodeficiency virus 1, MT2.
A further data set relates to COS. Kind of data set: Inhibition of wild type HIV1 NL4-3 Env-mediated cell-cell fusion between viral envelope expressing virus-infected African green monkey COS cells to human TZM-bl cells incubated overnight by luciferase reporter gene assay. The data set is classed as cell-based. The settings on record: Human immunodeficiency virus 1. (Reporter assays use an easily measured gene product as a stand-in for the process of interest.)

For data set [7], the system named is Human immunodeficiency virus 1. The data set can be described thus: Antiinfective activity against wild type HIV1 NL4-3 assessed as inhibition of viral infection by measuring viral infection level in human TZM-bl cells at 2 uM after 48 hrs by luciferase reporter gene assay (reference value: 100%). Format: functional. Set-up: scale not given: the % may be the effect or the level left. The essentials: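 NL4-3 infection of TZM-bl cells with each compound at 2 µM, read by luminescence. Infection without compound served as control. % control infection = 100 × RLU(compound)/RLU(control).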

A short description of data set [8]: Half life in human liver microsomes at 1 uM in presence of NADPH by LC/MS/MS analysis. The data set is classed as ADME.
The nature of data set [9]: Elimination half life in healthy humans. The data set is classed as ADME. The settings on record: human, in vivo; read-out: beta t1/2.
The subject of data set [10] is Human immunodeficiency virus 1. Kind of data set: Potency index, ratio of IC50 for Bevirimat to IC50 for test compound for antiviral activity against wild type HIV1 NL4-3 infected in human MT4 cells by p24 ELISA. Format: functional.
The nature of data set [11]: Inhibition of HIV1 integrase activity assessed as suppression of viral replication in human H9 cells. To be noted: Human immunodeficiency virus 1, H9. The data set is classed as cell-based.
The nature of data set [12]: Selectivity index, ratio of CC50 for human MT4 cells to IC50 for wild type HIV1 NL4-3 infected in human MT4 cells. The data set is classed as functional. The gist of the method: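 Index is CC50 (cytotoxicity in MT-4 cells) divided by IC50 (inhibition of HIV-1/NL4-3 replication in MT-4 lymphocytes). Values are from three separate experiments. A ratio below 5 was scored as no selective anti-HIV activity.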

For the compound `C=C(C)[C@@H]1CC[C@]2(C(=O)N3CCN(C(=O)/C=C/c4ccc5c(c4)OCO5)CC3)CC[C@]3(C)[C@H](CC[C@@H]4[C@@]5(C)CC[C@H](O)C(C)(C)[C@@H]5CC[C@]43C)[C@@H]12`, in [1], the 50% inhibitory concentration (IC50) (usually the concentration at which inhibition is half-maximal) was more than 1000 nM.

`C=C(C)[C@@H]1CC[C@]2(C(=O)N3CCNCC3)CC[C@]3(C)[C@H](CC[C@@H]4[C@@]5(C)CC[C@H](OC(=O)CC(C)(C)C(=O)O)C(C)(C)[C@@H]5CC[C@]43C)[C@@H]12` returned a half-inhibitory concentration (IC50) in [1] of 490 nM. The half-maximal cytotoxic concentration (CC50) (usually the concentration at which the toxic effect on the cells reaches its halfway point) in [2] is more than 1500 nM.

The compound `C=C(C)[C@@H]1CC[C@]2(C(=O)N3CCN(C(=O)/C=C/c4ccc(OCOC)c(OCOC)c4)CC3)CC[C@]3(C)[C@H](CC[C@@H]4[C@@]5(C)CC[C@H](OC(=O)CC(C)(C)C(=O)O)C(C)(C)[C@@H]5CC[C@]43C)[C@@H]12` yielded an IC50 in [1] of 50 nM. Besides, the 50% cytotoxic concentration (CC50) in data set [2] is more than 4500 nM.

On to `C=C(C)[C@@H]1CC[C@]2(C(=O)N3CCN(C(=O)/C=C/c4ccc(OC)c(OC)c4)CC3)CC[C@]3(C)[C@H](CC[C@@H]4[C@@]5(C)CC[C@H](OC(=O)CC(C)(C)C(=O)O)C(C)(C)[C@@H]5CC[C@]43C)[C@@H]12`, for which the IC50 in [1] was 29 nM; in data set [3], 2970 nM. The “Ratio IC50” value in data set [4] is on record as 102.41; in [5], 1.39 - 51.4. In addition, the cytotoxic concentration (CC50) in data set [2] was more than 4500 nM.

In data set [1], `O=C(/C=C/c1ccc2c(c1)OCO2)N1CCNCC1` displayed an IC50 of more than 90000 nM. The 50% cytotoxic concentration (CC50) in data set [2] is more than 90000 nM.

`O=C(/C=C/c1ccc(O)c(O)c1)O[C@@H]1C[C@](O)(C(=O)O)C[C@@H](OC(=O)/C=C/c2ccc(O)c(O)c2)[C@H]1O`: the IC50 in [6] worked out at 1900 nM.

As to `C=C(C)[C@@H]1CC[C@]2(C(=O)NCCCCCCCNC(C)=O)CC[C@]3(C)[C@H](CC[C@@H]4[C@@]5(C)CC[C@H](O)C(C)(C)[C@@H]5CC[C@]43C)[C@@H]12`, in the data set on COS, the inhibition entry was “Active”.

Turning to `C=C(C)[C@@H]1CC[C@]2(C(=O)N3CCN(CCCCC(=O)N4CCN(C(=O)/C=C/c5ccc6c(c5)OCO6)CC4)CC3)CC[C@]3(C)[C@H](CC[C@@H]4[C@@]5(C)CC[C@H](OC(=O)CC(C)(C)C(=O)O)C(C)(C)[C@@H]5CC[C@]43C)[C@@H]12`, the IC50 was found to be 12 nM in data set [1] and 5530 nM in [3]. The “Ratio IC50” value was 460.83 in [4] and 1.39 - 51.4 in data set [5]. In addition, the CC50 in data set [2] was more than 4500 nM.

`C=C(C)[C@@H]1CC[C@]2(C(=O)N3CCN(CCCCC(=O)N4CCN(C(=O)/C=C/c5ccc6c(c5)OCO6)CC4)CC3)CC[C@]3(C)[C@H](CC[C@@H]4[C@@]5(C)CC[C@H](O)C(C)(C)[C@@H]5CC[C@]43C)[C@@H]12` yielded an IC50 in [1] of more than 1000 nM.

As to `C=C(C)[C@@H]1CC[C@]2(C(=O)N3CCN(C(=O)/C=C/c4ccc(OC)c(OC)c4)CC3)CC[C@]3(C)[C@H](CC[C@@H]4[C@@]5(C)CC[C@H](O)C(C)(C)[C@@H]5CC[C@]43C)[C@@H]12`, the IC50 in data set [1] is more than 1000 nM.

In the case of `O=C(/C=C/c1ccc(O)c(O)c1)O[C@H](C(=O)O)[C@H](OC(=O)/C=C/c1ccc(O)c(O)c1)C(=O)O` [CHICORIC ACID], in data set [6], the 50% inhibitory concentration (IC50) is 4200 nM.

Consider `C=C(C)[C@@H]1CC[C@]2(C(=O)N3CCN(C(=O)/C=C/c4ccc5c(c4)OCO5)CC3)CC[C@]3(C)[C@H](CC[C@@H]4[C@@]5(C)CC[C@H](OC(=O)CC(C)(C)C(=O)O)C(C)(C)[C@@H]5CC[C@]43C)[C@@H]12`, for which the IC50 was 19 nM in data set [1] and 150 nM in [3]. The “Ratio IC50” value was 7.89 - 7.9 in data set [4], 3 in data set [10] and 51 in data set [5]. In addition, the CC50 in data set [2] is more than 4500 nM. Further, the Activity in data set [7] was found to be 99%. For the same compound, the t1/2 in data set [8] was found to be 2.13 h. In data set [9], the half-life is 56.3 to 69.5 h.

Consider `C=C(C)[C@@H]1CC[C@]2(C(=O)N3CCN(C(=O)/C=C/c4ccc(O)c(O)c4)CC3)CC[C@]3(C)[C@H](CC[C@@H]4[C@@]5(C)CC[C@H](OC(=O)CC(C)(C)C(=O)O)C(C)(C)[C@@H]5CC[C@]43C)[C@@H]12`, for which the results for the IC50 in data set [1] and in data set [3] were 28 nM and 2210 nM, respectively. The “Ratio IC50” value in [4] was 78.93. The CC50 in [2] is more than 4500 nM.

`O=C(/C=C/c1ccc(O)c2c1[C@H](C(=O)O)[C@@H](c1ccc(O)c(O)c1)O2)O[C@H](Cc1ccc(O)c(O)c1)C(=O)O` [LITHOSPERMIC ACID]: in data set [11], the IC50 was 2000 nM.

The compound `O=C(O)/C=C/c1ccc2c(c1)OCO2` yielded a half-maximal inhibitory concentration (IC50) in data set [1] of more than 90000 nM. Also, the CC50 in [2] is more than 90000 nM.

As to `C=C(C)[C@@H]1CC[C@]2(C(=O)O)CC[C@]3(C)[C@H](CC[C@@H]4[C@@]5(C)CC[C@H](OC(=O)CC(C)(C)C(=O)O)C(C)(C)[C@@H]5CC[C@]43C)[C@@H]12` [BEVIRIMAT], the IC50 in data set [1] turned out to be 65 nM; in [3] it was 7710 nM. Also, the half-maximal cytotoxic concentration (CC50) in data set [2] is more than 4500 nM. Moreover, the Activity in data set [7] stood at 98%. For the same compound, the t1/2 in data set [8] worked out at 0.9 h.

Turning to `C=C(C)[C@@H]1CC[C@]2(C(=O)N3CCN(C(=O)/C=C/c4ccc(OCOC)c(OCOC)c4)CC3)CC[C@]3(C)[C@H](CC[C@@H]4[C@@]5(C)CC[C@H](O)C(C)(C)[C@@H]5CC[C@]43C)[C@@H]12`, the IC50 in [1] is more than 1000 nM.

`O=C(O)/C=C/c1ccc(O)c(O)c1` [CAFFEIC ACID] yielded a 50% inhibitory concentration (IC50) in [1] of more than 1000 nM. In data set [12], the “Ratio CC50/IC50” value is less than 5.
